Kir21 block: inhibitors of mouse Kir2.1 inward-rectifier potassium channel; P35561; AID 1672; HEK293-Kir2.1, FluxOR thallium flux fluorescence; hits give low values; 310,000 compounds, 0.85% hits; B-score at 10 µM;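 active = fluorescence ratio B-score at or below minus 3 SD of library scores, with starting-brightness B-score within 2 SD, cut at about -4.2 in these data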;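 note: channel flux triggered by added potassium and thallium sulfate stimulus; B-score of peak minus minimum fluorescence over baseline after thallium stimulus; more negative B-score means stronger Kir2.1 block with less thallium influx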
hERG rescue: hERG (human) protection from proarrhythmic block; 310,000 compounds, 0.51% hits; activation (rescue from dofetilide block), less the hit threshold, % at 10 µM; CHO-hERG, FluxOR thallium flux, dofetilide IC70 present; Q12809; AID 1511;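 active = activation above the mean of controls blocked by dofetilide plus 5 SD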;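 note: thallium influx through hERG after potassium depolarization seen as dye fluorescence rise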
KCNK9 inh: inhibitors of human KCNK9 two-pore domain potassium channel; 310,000 compounds, 1.2% hits; HEK293 KCNK9, FluxOR thallium flux fluorescence; hits give low values; Q9NPC2; B-score at 10 µM; AID 488922;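 active = ratio B-score over 3 SD below the library mean, with starting fluorescence within 5 SD of its mean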;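 note: negative B-score means less thallium flux so channel inhibition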
KCNQ1 act: potentiators or activators of human KCNQ1 potassium channel; P51787; CHO-K1 KCNQ1, thallium flux FluxOR fluorescence; hits give high values; B-score at 10 µM; 310,000 compounds, 0.35% hits;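 active = fluorescence ratio B-score, a plate-corrected score, at least three library SD, with initial intensity B-score within 5 SD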
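Medium – assay buffer, equal DMSO in all wells · Material – CHO-K1 cell line with stable KCNQ1 potassium channel expression · Signal – kinetic FluxOR thallium fluorescence, 10-s 1-Hz baseline, 110-s post-stimulus read · Compound – single concentration per compound, DMSO matched to controls · Schedule – 37 °C overnight plating, 90-min dark dye load, 20-min compound pretreatment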
KCNQ1 block: blocks the human KCNQ1 potassium channel; P51787; CHO-K1 KCNQ1, FluxOR thallium flux fluorescence; hits give high values; B-score at 10 µM; 310,000 compounds, 1.3% hits;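 active = compounds whose thallium flux B-score, printed positive for inhibition, exceeds three library SD while starting fluorescence stays within three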;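 note: channel opened by potassium depolarization with thallium stimulus after 20 min compound exposure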
KCNK3 block: human KCNK3 channel inhibition, primary screen. O14649. CHO-KCNK3 thallium flux, FluxOR fluorescence; hits give low values. B-score at 10 µM. 340,000 compounds, 0.84% hits. AID 602410;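 active = B-score under library mean minus 4 SD, starting fluorescence ratio at most library mean plus 5 SD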;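 note: more negative B-score means stronger inhibition of thallium flux through KCNK3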
Target sequence (O14649 whole entry, looked up): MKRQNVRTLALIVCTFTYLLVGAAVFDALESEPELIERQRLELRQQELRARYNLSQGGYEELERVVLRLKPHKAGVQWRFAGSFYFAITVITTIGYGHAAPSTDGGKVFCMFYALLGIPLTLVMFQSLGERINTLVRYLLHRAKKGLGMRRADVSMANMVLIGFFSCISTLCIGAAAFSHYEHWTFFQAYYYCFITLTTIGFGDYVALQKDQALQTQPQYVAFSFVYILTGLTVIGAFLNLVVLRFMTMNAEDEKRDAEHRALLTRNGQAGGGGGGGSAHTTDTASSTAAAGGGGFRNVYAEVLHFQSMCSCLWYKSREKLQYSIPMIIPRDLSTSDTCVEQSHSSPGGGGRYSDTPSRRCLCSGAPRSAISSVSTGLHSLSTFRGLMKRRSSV
KCNK3 inh conf: confirmation of human KCNK3 two-pore domain potassium channel inhibitors | 2,400 compounds, 99% hits | shares compounds with KCNK3 block | ratio percent of control, % at 10 µM | CHO-KCNK3 thallium flux, FluxOR fluorescence; 0% buffer, 100% carvedilol maximal block;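 active = ratio percent of control, averaged over triplicates, above buffer control mean plus 5 SD, cut at about 64% in these data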;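 note: ratio is the fluorescence rise from min to max over baseline after thallium stimulus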
KCNK3 uninduced: counter-screen for KCNK3 inhibitors: effect in non-induced cells. shares compounds with KCNK3 block. non-induced KCNK3 parental cells, FluxOR thallium flux; hits give low values. thallium flux ratio (lower = more inhibition) at 10 µM. 2,400 compounds, 40% hits. AID 651747;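 active = thallium flux ratio, averaged over three wells, more than 5 SD below the buffer control mean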;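 note: host cells are CHO cells without KCNK3 induction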
Numbers stand for hits. In the library only some 3.8% were active in any assay of this set; here they are far more common.

Results for COc1ccc(-c2csc(N(CC3CCCO3)C(=O)c3ccccc3)n2)cc1 (centres undefined) ?
Kir21 block: inactive; hERG rescue: inactive; KCNK9 inh: inactive; KCNQ1 act: inactive; KCNQ1 block: inactive; KCNK3 block: -8.9; KCNK3 inh conf: 89; KCNK3 uninduced: inactive

Results for Cn1c(CSCc2ccccc2)n[nH]c1=S ?
Kir21 block: inactive; hERG rescue: inactive; KCNK9 inh: inactive; KCNQ1 act: inactive; KCNQ1 block: inactive; KCNK3 block: inactive

What do the screens show for `Cc1ccc(NC(=O)c2ccc(Cl)c(S(=O)(=O)N3CCCCCC3)c2)nc1`?
Kir21 block: inactive; hERG rescue: inactive; KCNK9 inh: inactive; KCNQ1 act: inactive; KCNQ1 block: inactive; KCNK3 block: -9.65; KCNK3 inh conf: 114.7; KCNK3 uninduced: inactive

Results for CCOC(=O)c1nc(N2CCN(C(=O)OCC)CC2)c2c3c(sc2n1)CCCC3 ?
Kir21 block: inactive; hERG rescue: inactive; KCNK9 inh: inactive; KCNQ1 act: inactive; KCNQ1 block: inactive; KCNK3 block: inactive

Results for Clc1ccccc1-c1nc(-c2ccc(Br)o2)no1 ?
Kir21 block: inactive; hERG rescue: inactive; KCNK9 inh: inactive; KCNQ1 act: inactive; KCNQ1 block: inactive; KCNK3 block: -10.3; KCNK3 inh conf: 122.7; KCNK3 uninduced: 0.152

How did Cc1sc(NC(=O)c2ccco2)nc1-c1ccccc1 do in these assays?
Kir21 block: inactive; hERG rescue: inactive; KCNK9 inh: inactive; KCNQ1 act: inactive; KCNQ1 block: inactive; KCNK3 block: inactive

Results for COC(=O)c1ccc(CSc2nc3ccc(S(=O)(=O)N4CCOCC4)cc3[nH]2)cc1 ?
Kir21 block: inactive; hERG rescue: inactive; KCNK9 inh: inactive; KCNQ1 act: inactive; KCNQ1 block: inactive; KCNK3 block: inactive

Results for CC(C)(C)c1ccc(Cn2nnc3c(=O)[nH]c(C4CCN(C(=O)c5ccco5)CC4)nc32)cc1 ?
Kir21 block: inactive; hERG rescue: inactive; KCNK9 inh: inactive; KCNQ1 act: inactive; KCNQ1 block: inactive; KCNK3 block: -8.94; KCNK3 inh conf: 121.7; KCNK3 uninduced: 0.146

Results for CC1=CC(C)(C)N(C(=O)c2ccccc2)c2ccc(C)cc21 ?
Kir21 block: inactive; hERG rescue: inactive; KCNK9 inh: inactive; KCNQ1 act: inactive; KCNQ1 block: inactive; KCNK3 block: inactive

Results for COc1ccc(C(C(=O)NC2CCCC2)N(Cc2ccco2)C(=O)c2snc(C(N)=O)c2N)cc1OC (centres undefined) ?
Kir21 block: inactive; hERG rescue: inactive; KCNK9 inh: inactive; KCNQ1 act: inactive; KCNQ1 block: inactive; KCNK3 block: inactive

How did CC(C)OC(=O)c1ccc(NC(=O)c2ccco2)cc1 do in these assays?
Kir21 block: inactive; hERG rescue: inactive; KCNK9 inh: inactive; KCNQ1 act: inactive; KCNQ1 block: inactive; KCNK3 block: -9.8; KCNK3 inh conf: 91; KCNK3 uninduced: inactive

Results for COc1ccc(C(=O)COc2ccccc2C(=O)Nc2ccccc2)cc1 ?
Kir21 block: inactive; hERG rescue: inactive; KCNK9 inh: inactive; KCNQ1 act: inactive; KCNQ1 block: inactive; KCNK3 block: -9.84; KCNK3 inh conf: 108.3; KCNK3 uninduced: 0.16

How did O=C(Nc1cccc(S(=O)(=O)N2CCOCC2)c1)c1ccccc1[N+](=O)[O-] do in these assays?
KCNK3 block: inactive

How did O=C(CCOc1cccc(Br)c1)Nc1ccc(F)c(S(=O)(=O)N2CCOCC2)c1 do in these assays?
KCNK3 block: -12; KCNK3 inh conf: 97; KCNK3 uninduced: inactive

Results for Cc1ccc(OC(=O)c2cccc(S(=O)(=O)N(C)C)c2)c(-n2nc3ccccc3n2)c1 ?
Kir21 block: inactive; hERG rescue: inactive; KCNK9 inh: -7.1; KCNQ1 act: inactive; KCNQ1 block: inactive; KCNK3 block: inactive; KCNK3 inh conf: 118; KCNK3 uninduced: inactive

What do the screens show for `COc1ccc(/C(C)=N/NC(=O)CNC(=O)c2ccco2)c(OC)c1`?
Kir21 block: inactive; hERG rescue: inactive; KCNK9 inh: inactive; KCNQ1 act: inactive; KCNQ1 block: inactive; KCNK3 block: inactive

Compound activity as filed in PubChem BioAssay.
